Measured values from paper PMC6220817 (Chemistry (Weinheim an Der Bergstrasse, Germany), 2018).
Ends that are not written are not given here. TMR‑5‑maleimide = tetramethylrhodamine-5-maleimide

Legend:
tubulin [1] = details: Reported value for the binding to tubulin; cited from earlier work
tubulin [2] = biological target: tubulin (Sus scrofa, UniProt P02550+P02554); test: Turbidity measurement of tubulin polymerization; format: biochemical, porcine; details: 10 μM compound, 4 μM tubulin, 1 mM GTP; for Stability of treated microtubules on cooling (turbidity): cooled to 4 °C for 15 min; for Turbidity (optical density at 350 nm) / tubulin polymerization: BRB80, 37 °C, 60 min
In short: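 Porcine brain tubulin (4 μM) with 1 mM GTP in BRB80 (80 mM PIPES pH 6.9, 1 mM MgCl2, 1 mM EGTA) at 37 °C. Test compound or taxol at 10 μM, or none. OD350 read by UV/Vis every 1 min for 60 min. Samples then held at 4 °C for 15 min and read again.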

[3] = biological target: tubulin (α‐ and β‐tubulin dimer) (porcine (purified from porcine brain)) (UniProt P02550); test: equilibrium dialysis
Chain of tubulin (α‐ and β‐tubulin dimer) (porcine (purified from porcine brain)) (P02550 whole entry, chain 1 of 2): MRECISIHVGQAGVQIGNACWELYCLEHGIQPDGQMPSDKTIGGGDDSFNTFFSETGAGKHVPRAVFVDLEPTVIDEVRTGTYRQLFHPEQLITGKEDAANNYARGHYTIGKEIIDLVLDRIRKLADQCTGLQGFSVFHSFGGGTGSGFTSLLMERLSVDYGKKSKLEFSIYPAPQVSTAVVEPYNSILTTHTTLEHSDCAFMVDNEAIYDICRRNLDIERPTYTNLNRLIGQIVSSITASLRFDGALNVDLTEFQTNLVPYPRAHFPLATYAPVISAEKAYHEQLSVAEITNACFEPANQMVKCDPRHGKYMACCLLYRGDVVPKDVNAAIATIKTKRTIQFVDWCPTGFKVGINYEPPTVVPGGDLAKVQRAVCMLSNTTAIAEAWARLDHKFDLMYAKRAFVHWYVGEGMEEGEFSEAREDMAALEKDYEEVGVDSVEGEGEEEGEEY
Chain of tubulin (α‐ and β‐tubulin dimer) (porcine (purified from porcine brain)) (P02554 whole entry, chain 2 of 2, further chain): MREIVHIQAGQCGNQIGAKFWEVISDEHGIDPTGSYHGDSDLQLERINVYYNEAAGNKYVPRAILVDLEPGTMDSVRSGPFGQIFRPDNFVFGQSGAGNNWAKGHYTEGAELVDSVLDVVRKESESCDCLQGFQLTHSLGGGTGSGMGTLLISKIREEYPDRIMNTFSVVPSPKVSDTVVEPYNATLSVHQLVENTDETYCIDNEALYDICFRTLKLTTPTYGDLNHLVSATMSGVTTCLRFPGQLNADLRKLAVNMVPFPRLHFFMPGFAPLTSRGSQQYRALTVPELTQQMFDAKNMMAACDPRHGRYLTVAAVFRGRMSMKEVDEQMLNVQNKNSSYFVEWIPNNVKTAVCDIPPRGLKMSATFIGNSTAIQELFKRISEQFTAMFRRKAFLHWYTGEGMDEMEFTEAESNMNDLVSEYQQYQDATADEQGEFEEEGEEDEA

Chain of tubulin (Sus scrofa, UniProt P02550+P02554) (P02554 whole entry): as the sequence (P02554 whole entry, chain 2 of 2, further chain) above
Chain of tubulin (Sus scrofa, UniProt P02550+P02554) (P02550 whole entry): as the sequence (P02550 whole entry, chain 1 of 2) above

Question: With `CC(=O)O[C@H]1C(=O)[C@@]2(C)[C@H]([C@H](OC(=O)c3ccccc3)[C@]3(O)C[C@H](OC(=O)[C@H](O)[C@@H](NC(=O)c4cccc(N(C)C)c4)c4ccccc4)C(C)=C1C3(C)C)[C@]1(OC(C)=O)CO[C@@H]1C[C@@H]2O` [Taxol derivative, N‐debenzoyl‐N‐[3‐(dimethylamino)benzoyl]taxol] as the molecule, how does the Kd (tubulin [1]) read?
Answer: 49 µM

Question: For `CC(=O)O[C@H]1C(=O)[C@@]2(C)[C@H]([C@H](OC(=O)c3ccccc3)[C@]3(O)C[C@H](OC(=O)[C@H](O)[C@@H](NC(=O)c4ccccc4)c4ccccc4)C(C)=C1C3(C)C)[C@]1(OC(C)=O)CO[C@@H]1C[C@@H]2O` [taxol, reference compound], which “Stability of treated microtubules on cooling (turbidity)” value (tubulin [2]) is on record?
Answer: remained stable

Question: With H-CGGGKKHVPGGGSVQIVYKPVDL-OH [2N] as the molecule, how does the “Turbidity (optical density at 350 nm) / tubulin polymerization” value (tubulin [2]) read?
Answer: increases the turbidity

Question: What about the “Stability of treated microtubules on cooling (turbidity)” value (tubulin [2]) of the same molecule?
Answer: completely depolymerized

Question: Which “Turbidity (optical density at 350 nm) / tubulin polymerization” value (tubulin [2]) does the source give for H-KHQPGGGKVQIINKKLDLGGGC-OH [1C] here?
Answer: less effective

Question: With H-KKHVPGGGSVQIVYKPVDLGGGC-OH [2C] as the molecule, how does the “Turbidity (optical density at 350 nm) / tubulin polymerization” value (tubulin [2]) read?
Answer: less effective

Question: With “H‐Cys(Trt)‐Gly‐Gly‐Gly‐Lys(Boc)‐His(Trt)‐Gln(Trt)‐Pro‐Gly‐Gly‐Gly‐Lys(Boc)‐Val‐Gln(Trt)‐Ile‐Ile‐Asn(Trt)‐Lys(Boc)‐Lys(Boc)‐Leu‐Asp(OtBu)‐Leu‐Alko‐PEG resin [1N]” as the molecule, how does the “Turbidity (optical density at 350 nm) / tubulin polymerization” value (tubulin [2]) read?
Answer: less effective

Question: For KHQPGGGKVQIINKKLDLGGGC(TMR‑5‑maleimide) [1C‐TMR], which Kd [3] is on record?
Answer: 16.7 µM

Question: For C(TMR‑5‑maleimide)GGGKHQPGGGKVQIINKKLDL [1N‐TMR], which Kd [3] is on record?
Answer: 3.4 µM
